Published values of several laboratories.
Protocols differ between the studies behind these lines.
Target: Maternal embryonic leucine zipper kinase (MELK, Homo sapiens, UniProt Q14680)

Structure (SMILES) | assay | setting | endpoint | value
N#Cc1ccc(Nc2ccc3[nH]c(=O)[nH]c3c2)c(Cl)c1 | cell-free assay, competition with immobilised ligand | 1 µM | remaining binding | 95%
CC(C)(O)[C@H]1CC[C@H](Nc2ccc3ncc(-c4cccc(C(F)(F)F)c4)n3n2)CC1 | enzyme activity, inhibitor | 1 µM | remaining activity | 86.3%
CC(C)(C)C(=O)c1sc(NC2CCCCC2)nc1N | enzyme activity, inhibitor | 10 µM | remaining activity | 89%
CCN(CC)c1ccc(C2=NNC(=O)CC2C)cc1[N+](=O)[O-] (centres unmarked) | enzyme activity, inhibitor | 10 µM | remaining activity | 92%
C[C@@]1(Cc2ccc(C#N)cc2)C(=O)N(c2cc(Cl)cc(Cl)c2)c2ncc(C(=O)NC3(c4nc(C5CCC5)no4)CC3)n21 | cell-free assay, competition with immobilised ligand | 1 µM | remaining binding | 89%
O=C(Nc1cnn(-c2csc(C(=O)NC3COC3)c2)c1)Nc1ccccc1Cl | enzyme activity, inhibitor | 5 µM | remaining activity | 48.7%
COc1cc(Nc2cnc(C#N)c(O[C@H](C)CN(C)C)n2)ncc1-c1cnn(C)c1 | enzyme activity, inhibitor, radiometric | 1 µM | remaining activity | 109%
COc1cc(-c2cc(-c3ccc(N4CCNCC4)cc3)cnc2C)cc(OC)c1OC | enzyme activity, inhibitor | 1 µM | inhibition | 8%
Oc1cccc(-c2nc(N3CCOCC3)c3oc4ncccc4c3n2)c1 | enzyme activity, inhibitor | 10 µM | remaining activity | 104%
CNC(=O)c1cc(Oc2ccc(NC(=O)Nc3ccc(Cl)c(C(F)(F)F)c3)cc2)ccn1 | enzyme activity, inhibitor | 0.3 µM | inhibition | 4%
CC(C)(C)c1nc(-c2cccc(NS(=O)(=O)c3c(F)cccc3F)c2F)c(-c2ccnc(N)n2)s1 | enzyme activity, inhibitor, radiometric | 1 µM | remaining activity | 27%
Clc1ccc(Nc2nnc(Cc3ccncc3)c3ccccc23)cc1 | cell-free assay | 0.5 µM | remaining signal | 83.7%
Cc1cnc(NC2CCOCC2)nc1-n1cnc(C(=O)NC(CN)c2cc(F)cc(Cl)c2)c1 (centres unmarked) | enzyme activity, inhibitor, radiometric | 1 µM | remaining activity | 49%
Cc1ccc(Nc2nccc(N(C)c3ccc4c(C)n(C)nc4c3)n2)cc1S(N)(=O)=O | enzyme activity, inhibitor | 0.3 µM | inhibition | 7%
COc1cc2ncnc(Nc3ccc(Oc4ccccc4)cc3C)c2cc1OC | enzyme activity, inhibitor | 1 µM | inhibition | 0%
O=C1Nc2ccc(Cl)cc2C1=Cc1cc(Cl)c(O)c(Cl)c1 | cell-free assay | 0.5 µM | remaining signal | 83.6%

Structure (SMILES) | assay | setting | endpoint | value
Nc1ncnc2occ(-c3ccc(NC(=O)Nc4cc(C(F)(F)F)ccc4F)cc3)c12 | cell-free assay, inhibitor | 20 µM | remaining signal | 8.1%
C[C@H](c1cccc(C#N)c1)n1cc(Cl)cc(C(N)=O)c1=N | cell-free assay, competition with immobilised ligand | 1 µM | remaining binding | 74%
COc1ccc(COc2ccc(Cc3cnc(N)nc3N)cc2OC)cc1 | cell-free assay | 0.5 µM | remaining signal | 102%
CCCS(=O)(=O)Nc1ccc(F)c(C(=O)c2c[nH]c3ncc(-c4ccc(Cl)cc4)cc23)c1F | enzyme activity, inhibitor | 1 µM | inhibition | < 10%
C[C@H](c1ccnc(Nc2nc3ccc(-c4cc(N(C)C)ncn4)cc3[nH]2)c1)N1CCN(C(=O)CC(F)(F)F)CC1 | cell-free assay, competition with immobilised ligand | 0.1 µM | remaining binding | 100%
CC(C)(C)c1nc2c3cc[nH]c(=O)c3c3cc(F)ccc3c2[nH]1 | cell-free assay | 0.5 µM | remaining signal | 5.23%
FC(F)(F)Oc1cccc(-c2cnc3ccc(-c4ccncc4)nn23)c1 | enzyme activity, inhibitor, radiometric | 5 µM | activity vs control | 77%
CO[C@@H](C)c1c(Nc2ccc([C@@H](N(C)C(=O)C3CCS(=O)(=O)CC3)C(F)(F)F)cc2)cnc2cc(Cl)nn12 | cell-free assay, competition with immobilised ligand | 1 µM | remaining binding | 52%
O=[N+]([O-])c1cccc2[nH]c(CNc3nc(N4CCOCC4)nc4c3ncn4-c3ccsc3)nc12 | binding, competition with immobilised ligand | 10 µM | binding vs control | 47%
CNC(=O)Nc1ccc2c(c1)[C@@]1(CC2)OC(=O)N(CC(=O)N(Cc2ccc(F)cc2)[C@@H](C)C(F)(F)F)C1=O | cell-free assay, competition with immobilised ligand | 1 µM | remaining binding | 100%
C#Cc1cccc(Nc2ncnc3cc(OCCOC)c(OCCOC)cc23)c1 | cell-free assay | 0.5 µM | remaining signal | 88.6%
CCN(CC)CCNC(=O)c1c(C)[nH]c(/C=C2\C(=O)Nc3ccc(F)cc32)c1C | enzyme activity, inhibitor | 10 µM | inhibition | 99%
Cc1noc([C@H]2C[C@@H](c3ccc(C(F)(F)F)cc3)CN(C(=O)N3CCS(=O)(=O)C3)C2)n1 | cell-free assay, competition with immobilised ligand | 1 µM | remaining binding | 100%
CC/C(=N\NC(=O)NCc1cccc(O)c1)c1ccc(O)c(C)c1O | enzyme activity, inhibitor | 0.1 µM | inhibition | 0.7%
CCC(=O)N[C@H]1CC[C@@H](C(=O)N(C)c2ccc(-c3nc4ccccc4o3)cc2)C1 | cell-free assay, competition with immobilised ligand | 1 µM | remaining binding | 94%
Nc1nc(Nc2ccccc2)sc1C(=O)c1c(F)cccc1F | enzyme activity, inhibitor | 10 µM | remaining activity | 47%
